The target of one series is T1, Cytochrome P450 1A2 (Homo sapiens, UniProt P05177).
T1 sequence (P05177 whole entry): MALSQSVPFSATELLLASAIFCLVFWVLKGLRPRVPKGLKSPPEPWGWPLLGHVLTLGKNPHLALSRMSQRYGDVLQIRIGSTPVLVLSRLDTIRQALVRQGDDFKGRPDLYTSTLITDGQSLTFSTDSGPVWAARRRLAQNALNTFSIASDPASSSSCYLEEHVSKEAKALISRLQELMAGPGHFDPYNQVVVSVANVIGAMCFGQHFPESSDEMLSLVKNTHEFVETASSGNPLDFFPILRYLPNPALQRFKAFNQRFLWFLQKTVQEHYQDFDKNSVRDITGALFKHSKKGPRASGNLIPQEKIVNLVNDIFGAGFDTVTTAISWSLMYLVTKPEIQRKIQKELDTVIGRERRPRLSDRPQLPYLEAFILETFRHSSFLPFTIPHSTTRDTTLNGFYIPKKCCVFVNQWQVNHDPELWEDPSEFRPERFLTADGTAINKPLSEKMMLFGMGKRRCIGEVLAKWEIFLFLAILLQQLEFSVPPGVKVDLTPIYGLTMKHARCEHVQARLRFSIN
The series can be described thus: Inhibition of CYP1A2 in human liver microsomes preincubated for 5 mins followed by NADPH addition and measured after 10 mins by LC/MS analysis. The class given is ADME, Microsome. An outline of the steps: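 Human liver microsomes (0.2 mg/mL stock) in 0.1 M potassium phosphate pH 7.4, prewarmed 5 min at 37 °C with test compound. Phenacetin as substrate; reaction started with NADPH (8 mM stock) and run 10 min, in duplicate. α-Naphthoflavone as reference inhibitor; LC/MS read-out.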
(Liver microsomes are a subcellular fraction often used to study metabolism.)

Series [1] in a line: Downregulation of KLK3 gene expression in human LNCaP cells at 0.3 nM incubated for 24 hrs by qRT-PCR analysis. Format: functional. An outline of the steps: (§1)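 LNCaP cells (RPMI 1640) or VCaP cells (DMEM Glutamax), both with 10% FBS, treated for 24 h. KLK3 mRNA measured by qRT-PCR and calculated by the comparative CT method against GAPDH and vehicle.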
A general note: In qPCR the cycle at which signal appears reflects the starting amount.

Series [2] is described as follows: Metabolic stability in human plasma assessed as half life at 1 uM measured upto 120 mins by LC-MS/MS analysis. The class given is ADME, cell-free. The note with it: 2 h. An outline of the steps: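 Compound at 1 μM final in pre-warmed plasma of each species, 37 °C for up to 2 h. ACN/IS quench at 0, 5, 15, 30, 60 and 120 min; LC/MS. Procaine as reference (benfluorex for rat). t1/2 = 0.693/slope of ln(fraction remaining) versus time.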

A short description of series [3]: Clearance in ICR mouse at 2 mg/kg, iv measured upto 24 hrs by LC-MS/MS analysis. The note with it: in vivo. Format: ADME, organism-based. An outline of the steps:
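Male ICR mice (2 mg/kg), male SD rats (1 mg/kg) or male Beagle dogs (1 mg/kg) given a single intravenous dose in 10% PEG400 + 90% PBS adjusted to pH 8.0 with NaOH.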

The nature of series [4]: Volume of distribution at steady state in ICR mouse at 2 mg/kg, iv measured upto 24 hrs by LC-MS/MS analysis. Conditions: in vivo. Format: ADME, organism-based. A digest of the protocol: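 Male ICR mice. IV 2 mg/kg and PO 5 mg/kg, both in 10% PEG400 + 90% PBS adjusted to pH 8.0. Plasma sampled to 24 h; F from IV and PO exposure.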
A short description of series [5]: Clearance in Sprague-Dawley rat at 1 mg/kg, iv measured upto 24 hrs by LC-MS/MS analysis. The class given is ADME, organism-based. Conditions: in vivo. A digest of the protocol: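 Male Sprague Dawley rats received a single intravenous dose of 1 mg/kg, formulated in 10% PEG400 + 90% PBS adjusted to pH 8.0 with 0.5 N NaOH.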
Series [6] deals with VCaP. The series can be described thus: Antitumor activity against human VCaP cells xenografted in CB17 SCID mouse assessed as tumor growth inhibition at 15 mg/kg, po administered for 21 days. Conditions: 504 h, time 21 day, read-out: TGI. Format: functional. A general note: In xenograft studies the graft and the host belong to different species.
Series [7] in a line: Drug concentration in CB17 SCID mouse plasma xenografted with human VCaP cells at 12.5 mg/kg, po measured after 24 hrs by LC-MS/MS analysis. Format: ADME, organism-based. An outline of the steps:
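SCID mice bearing one VCaP tumour each given a single oral 12.5 mg/kg dose in 100% PEG200. Plasma and tumour tissue collected at 6 and 24 h, 3 mice per time point. Values are mean ± SD.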

A short description of series [8]: Drug concentration in ICR mouse plasma at 10 mg/kg, po measured after 3 hrs. The class given is ADME, organism-based. A digest of the protocol:
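Mice given a single 10 mg/kg dose by oral gavage, 3 mice per time point. Plasma drug levels measured at 1, 3, 6 and 24 h; mean ± SD reported.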

Series [9] has as its system VCaP. The series can be described thus: Antitumor activity against human VCaP cells xenografted in CB17 SCID mouse assessed as tumor growth inhibition at 3.75 mg/kg, po administered for 21 days. Conditions: 504 h, time 21 day, read-out: TGI. Format: functional. A digest of the protocol:
(§2)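 SCID mice bearing VCaP xenografts dosed by oral gavage once daily for 21 days at 3.75, 7.5, 12.5 or 25 mg/kg. Tumour growth inhibition calculated against vehicle-treated mice at the end of treatment; body weight monitored.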

The subject of series [10] is VCaP. The experiment in a line: Growth inhibition in human VCaP cells incubated for 4 days by WST-8 assay. Format: functional, cell-based. Conditions: 96 h.
The subject of series [11] is Mus musculus. The series can be described thus: In vivo induction of androgen receptor degradation in human VCaP cells xenografted in CB17 SCID mouse at 12.5 mg/kg, po measured upto 24 hrs by […] analysis. Format: functional, organism-based.
The nature of series [12]: Metabolic stability in human liver microsomes assessed as half life at 1 uM measured upto 45 mins in presence of NADPH by LC-MS/MS analysis. Conditions: 0.75 h. The class given is ADME, Microsome. A digest of the protocol:
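Pooled liver microsomes from each species: 1 μM compound with 0.5 mg/mL microsomes and 1.7 mM NADPH in 0.1 M K-phosphate, pH 7.4, 5 mM MgCl2, 37 °C. Sampled at 0, 5, 10, 15, 30 and 45 min with cold ACN quench. No-NADPH incubation as negative control; ketanserin as positive control. LC-MS/MS; half-life from ln(remaining) versus time.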

The nature of series [13]: Downregulation of KLK3 gene expression in human VCaP cells at 30 nM incubated for 24 hrs by qRT-PCR analysis. Format: functional. An outline of the steps: as §1
The subject of series [14] is VCaP. The series can be described thus: Antitumor activity against human VCaP cells xenografted in CB17 SCID mouse assessed as tumor growth inhibition at 7.5 mg/kg, po administered for 21 days. Conditions: 504 h, time 21 day, read-out: TGI. The class given is functional. An outline of the steps:
as §2

Series [15] has as its system Mus musculus. The series can be described thus: In vivo induction of androgen receptor degradation in human VCaP cells xenografted in CB17 SCID mouse assessed as reduction in FKBP5 mRNA level at 12.5 mg/kg, po measured after 6 to 24 hrs by qRT-PCR analysis. Format: functional, organism-based. Conditions: time 6-24 hrs.
In series [16] the test system is VCaP. The experiment in a line: Induction of androgen receptor degradation in human VCaP cells at 100 nM pretreated with MG132 for 2 hrs followed by compound addition and 3 hrs by Western blot analysis. The class given is functional, cell-based. Conditions: time 5.0 hrs. A digest of the protocol: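 LNCaP or VCaP cells pretreated 2 h with DMSO, ARi-12 (10 μM), thalidomide (10 μM), MG-132 (3 μM) or MLN4924 (0.5 μM), then given degrader at 100 nM for 3 h. AR measured by Western blot with GAPDH as loading control.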

Series [17] concerns the target Voltage-gated inwardly rectifying potassium channel KCNH2 (Homo sapiens, UniProt Q12809). The experiment in a line: Inhibition of human ERG expressed in HEK293 cells by whole cell patch clamp assay. The class given is toxicity, cell-based. A digest of the protocol: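 Manual whole-cell patch clamp at room temperature on HEK293 cells stably expressing hERG. Compound tested at 3 and 30 μM in duplicate; terfenadine as positive control.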

Active and inactive are the calls of the source. No cut-off for these calls is given here.

Chain of Voltage-gated inwardly rectifying potassium channel KCNH2 (Q12809 whole entry): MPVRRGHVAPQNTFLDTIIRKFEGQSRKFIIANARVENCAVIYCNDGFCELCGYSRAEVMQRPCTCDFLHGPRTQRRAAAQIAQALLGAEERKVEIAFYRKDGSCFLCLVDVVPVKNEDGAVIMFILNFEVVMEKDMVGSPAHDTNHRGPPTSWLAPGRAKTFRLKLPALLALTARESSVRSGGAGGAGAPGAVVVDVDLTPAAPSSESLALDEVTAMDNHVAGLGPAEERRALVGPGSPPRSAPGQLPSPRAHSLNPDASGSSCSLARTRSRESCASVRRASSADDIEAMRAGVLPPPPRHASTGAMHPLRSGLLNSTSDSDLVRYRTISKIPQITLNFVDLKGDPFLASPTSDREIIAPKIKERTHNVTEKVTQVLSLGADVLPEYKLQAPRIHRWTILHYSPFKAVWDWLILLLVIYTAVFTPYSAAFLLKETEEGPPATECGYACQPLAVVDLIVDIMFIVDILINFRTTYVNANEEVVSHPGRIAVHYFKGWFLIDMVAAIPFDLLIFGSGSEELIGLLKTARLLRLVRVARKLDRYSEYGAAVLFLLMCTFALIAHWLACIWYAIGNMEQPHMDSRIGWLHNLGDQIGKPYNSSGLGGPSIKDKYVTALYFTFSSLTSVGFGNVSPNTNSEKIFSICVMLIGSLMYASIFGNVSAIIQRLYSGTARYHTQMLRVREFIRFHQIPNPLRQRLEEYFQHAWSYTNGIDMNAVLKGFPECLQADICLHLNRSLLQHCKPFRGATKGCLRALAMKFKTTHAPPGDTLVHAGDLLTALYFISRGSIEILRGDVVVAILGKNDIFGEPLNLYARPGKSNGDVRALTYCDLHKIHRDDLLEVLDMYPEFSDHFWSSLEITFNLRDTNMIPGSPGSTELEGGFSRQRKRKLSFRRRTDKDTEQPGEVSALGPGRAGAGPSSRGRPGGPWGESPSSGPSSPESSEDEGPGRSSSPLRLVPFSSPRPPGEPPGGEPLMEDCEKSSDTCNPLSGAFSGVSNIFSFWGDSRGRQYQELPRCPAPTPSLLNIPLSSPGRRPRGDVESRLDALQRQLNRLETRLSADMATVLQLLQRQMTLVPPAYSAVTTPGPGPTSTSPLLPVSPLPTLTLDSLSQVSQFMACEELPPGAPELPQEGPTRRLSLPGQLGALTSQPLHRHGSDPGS

In the case of `C[C@H]1CC2(CCN(c3ccc(C(=O)N4CCN(C5CN(c6ccc7c(c6)C(=O)N(C6CCC(=O)NC6=O)C7=O)C5)CC4)cc3)CC2)CN1c1ccc(C#N)c(Cl)c1` (stereo partly drawn), the IC50 on Cytochrome P450 1A2 is more than 10 µM; in the series with VCaP [10], 10 nM; in series [17] it was more than 30 µM. Also, the Activity was found to be 53% in [1] and 87% in series [13]. Moreover, the t1/2 is on record as more than 120 min in series [2] and more than 60 min in [12]. In addition, the clearance was found to be 3.7 mL/min/kg in [3] and 10.2 mL/min/kg in series [5]. The Vdss in series [4] amounted to 1.3 L/kg. Also, the inhibition in vivo at 15 mg/kg in the series with VCaP [6] is 61%. In addition, the concentration at 24 h in series [7] was 742 ng/mL. The molecule further came in with a concentration at 3 h in [8] of 664 ng/mL. For the same molecule, the inhibition in vivo at 3.75 mg/kg in the series with VCaP [9] was determined as 44%. Moreover, the outcome with Mus musculus [11] and with Mus musculus [15] was Active. For the same molecule, in the series on VCaP [14], the inhibition in vivo at 7.5 mg/kg was 71%. The outcome in the series with VCaP [16] was inactive.

As usually defined, the IC50 is the concentration needed to halve the response being measured. A high value points to a need for much substance. As a reminder, the clearance is the rate of elimination divided by the concentration. Low readings indicate a low capacity for elimination, high ones a high capacity for elimination. One may read the Vdss as a proportionality between amount in the body and measured concentration, not a real space.

Values taken from ChEMBL document CHEMBL5331127, “Discovery of ARD-2051 as a Potent and Orally Efficacious Proteolysis Targeting Chimera (PROTAC) Degrader of Androgen Receptor for the Treatment of Advanced Prostate Cancer” (J Med Chem, 2023).
